# Measurements reported in ChEMBL document CHEMBL1147601, “Synthesis, biodistribution and micro-PET imaging of radiolabeled antimitotic agent T138067 analogues” (Bioorg Med Chem Lett, 2004).
# Tests used:
# [1] = In vivo biodistribution ratio in tumor to that of blood (T/B ratio) in MCF-7 transfected with IL-1alpha implanted athymic mice; type: ADME, organism-based; settings: mouse
# Summary of the method: (§1)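 Tumor-bearing athymic mice 8 weeks after xenograft implantation; tail-vein iv dose of 1–3 mCi [11C]-labeled tracer (subpharmacologic) in conscious restrained animals. Killed by decapitation under halothane at 30 min. Tissues excised and weighed, decay-corrected radioactivity gamma-counted, expressed as % injected dose/g. Tumor/blood and tumor/muscle ratios taken from these values. Mean ± SD, n=3 mice.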
# [2] = In vivo biodistribution ratio in tumor to that of blood (T/B ratio) in MDA-MB-435 implanted athymic mice; type: functional
# Summary of the method: (§2)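 Athymic mice 8 weeks after MDA-MB-435 xenograft implantation received a subpharmacologic iv tail-vein dose of the 11C-labelled tracer under conscious restraint. They were killed by decapitation under halothane at 30 min post injection. Tissues were excised and weighed, and decay-corrected radioactivity was gamma-counted as % id/g. The ratio is tumor %id/g over muscle or blood %id/g, given as mean ± SD of n=3 mice.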
# Mus musculus [3] = test: In vivo biodistribution of compound in kidney of MCF-7 transfected with IL-1alpha implanted athymic mice at 30 min post iv injection; type: ADME, organism-based; settings: 0.5 h; summary of the method: as §1
# Mus musculus [4] = test: In vivo biodistribution of compound in muscle of MDA-MB-435 implanted athymic mice at 30 min post iv injection; type: ADME, organism-based, Muscle tissue; settings: 0.5 h; summary of the method: as §1
# Mus musculus [5] = test: In vivo biodistribution of compound in kidneys of MDA-MB-435 implanted athymic mice at 30 min post iv injection; type: ADME, organism-based, Kidney; settings: 0.5 h; summary of the method: as §1
# Mus musculus [6] = test: In vivo biodistribution of compound in heart of MDA-MB-435 implanted athymic mice at 30 min post iv injection; type: ADME, organism-based; settings: 0.5 h; summary of the method: as §1
# Mus musculus [7] = test: In vivo biodistribution of compound in heart of MCF-7 transfected with IL-1alpha implanted athymic mice at 30 min post iv injection; type: ADME, organism-based; settings: 0.5 h; summary of the method: as §1
# Mus musculus [8] = test: In vivo biodistribution of compound in small intestine of MDA-MB-435 implanted athymic mice at 30 min post iv injection; type: ADME, organism-based; settings: 0.5 h; summary of the method: as §1
# Mus musculus [9] = test: In vivo biodistribution of compound in blood of MDA-MB-435 implanted athymic mice at 30 min post iv injection; type: ADME, organism-based; settings: 0.5 h; summary of the method: as §1
# Mus musculus [10] = test: In vivo biodistribution of compound in brain of MCF-7 transfected with IL-1alpha implanted athymic mice at 30 min post iv injection; type: ADME, organism-based; settings: 0.5 h; summary of the method: as §1
# Mus musculus [11] = test: In vivo biodistribution ratio in tumor to that of muscle (T/M ratio) in MCF-7 transfected with IL-1alpha implanted athymic mice; type: ADME, organism-based, Muscle tissue; summary of the method: as §1
# Mus musculus [12] = test: In vivo biodistribution of compound in lungs of MCF-7 transfected with IL-1alpha implanted athymic mice at 30 min post iv injection; type: ADME, organism-based, Lung; settings: 0.5 h; summary of the method: as §1
# Mus musculus [13] = test: In vivo biodistribution of compound in liver of MDA-MB-435 implanted athymic mice at 30 min post iv injection; type: ADME, organism-based; settings: 0.5 h; summary of the method: as §1
# Mus musculus [14] = test: In vivo biodistribution of compound in small intestine of MCF-7 transfected with IL-1alpha implanted athymic mice at 30 min post iv injection; type: ADME, organism-based; settings: 0.5 h; summary of the method: as §1
# Mus musculus [15] = test: In vivo biodistribution of compound in blood of MCF-7 transfected with IL-1alpha implanted athymic mice at 30 min post iv injection; type: ADME, organism-based; settings: 0.5 h; summary of the method: as §1
# Mus musculus [16] = test: In vivo biodistribution of compound in spleen of MDA-MB-435 implanted athymic mice at 30 min post iv injection; type: ADME, organism-based; settings: 0.5 h; summary of the method: as §1
# Mus musculus [17] = test: In vivo biodistribution of compound in liver of MCF-7 transfected with IL-1alpha implanted athymic mice at 30 min post iv injection; type: ADME, organism-based; settings: 0.5 h; summary of the method: as §1
# Mus musculus [18] = test: In vivo biodistribution of compound in tumor of MDA-MB-435 implanted athymic mice at 30 min post iv injection; type: ADME, organism-based; settings: 0.5 h; summary of the method: as §1
# Mus musculus [19] = test: In vivo biodistribution of compound in muscle of MCF-7 transfected with IL-1alpha implanted athymic mice at 30 min post iv injection; type: ADME, organism-based, Muscle tissue; settings: 0.5 h; summary of the method: as §1
# Mus musculus [20] = test: In vivo biodistribution of compound in bone of MDA-MB-435 implanted athymic mice at 30 min post iv injection; type: ADME, organism-based, Bone element; settings: 0.5 h; summary of the method: as §1
# [21] = In vivo biodistribution ratio in tumor to that of muscle (T/M ratio) in MDA-MB-435 implanted athymic mice; type: functional, Muscle tissue; summary of the method: as §2
# Mus musculus [22] = test: In vivo biodistribution of compound in brain of MDA-MB-435 implanted athymic mice at 30 min post iv injection; type: ADME, organism-based; settings: 0.5 h; summary of the method: as §1
# Mus musculus [23] = test: In vivo biodistribution of compound in spleen of MCF-7 transfected with IL-1alpha implanted athymic mice at 30 min post iv injection; type: ADME, organism-based; settings: 0.5 h; summary of the method: as §1
# Mus musculus [24] = test: In vivo biodistribution of compound in lungs of MDA-MB-435 implanted athymic mice at 30 min post iv injection; type: ADME, organism-based, Lung; settings: 0.5 h; summary of the method: as §1
# Mus musculus [25] = test: In vivo biodistribution of compound in tumor of MCF-7 transfected with IL-1alpha implanted athymic mice at 30 min post iv injection; type: ADME, organism-based; settings: 0.5 h; summary of the method: as §1
# Mus musculus [26] = test: In vivo biodistribution of compound in bone of MCF-7 transfected with IL-1alpha implanted athymic mice at 30 min post iv injection; type: ADME, organism-based, Bone element; settings: 0.5 h; summary of the method: as §1
structure (smiles),measurement,setting,value
[11CH3]Oc1ccc(NS(=O)(=O)c2c(F)c(F)c(F)c(F)c2F)cc1F,Kp,[1],0.94
same,Ratio,[2],5.63
same,Injected dose/g,Mus musculus [3],3.34%
same,Injected dose/g,Mus musculus [4],1.99%
same,Injected dose/g,Mus musculus [5],17.62%
same,Injected dose/g,Mus musculus [6],8.54%
same,Injected dose/g,Mus musculus [7],1.75%
same,Injected dose/g,Mus musculus [8],6.19%
same,Injected dose/g,Mus musculus [9],0.35%
same,Injected dose/g,Mus musculus [10],1.53%
same,Ratio,Mus musculus [11],0.89
same,Injected dose/g,Mus musculus [12],4.95%
same,Injected dose/g,Mus musculus [13],14.92%
same,Injected dose/g,Mus musculus [14],5.16%
same,Injected dose/g,Mus musculus [15],1.68%
same,Injected dose/g,Mus musculus [16],2.95%
same,Injected dose/g,Mus musculus [17],6.79%
same,Injected dose/g,Mus musculus [18],1.92%
same,Injected dose/g,Mus musculus [19],1.7%
same,Injected dose/g,Mus musculus [20],1.75%
same,Ratio,[21],1.01
same,Injected dose/g,Mus musculus [22],1.03%
same,Injected dose/g,Mus musculus [23],2.01%
same,Injected dose/g,Mus musculus [24],9.2%
same,Injected dose/g,Mus musculus [25],1.51%
same,Injected dose/g,Mus musculus [26],1.31%
